Experimental data reported in the RNAGym collection of RNA variant scans (doi:10.1126/science.aae0568).
This sample holds only a part of the variants without activity.

B1: tRNA (parent)
chain: GUUCCGUUGGCGUAAUGGUAACGCGUCUCCCUCCUAAGGAGAAGACUGCGGGUUCGAGUCCCGUACGGAACG

Variants of: B1
Experiment: yeast fitness relative to wild type (ratio to wild type); higher = fitter; tRNA-Arg(CCU), competitive growth, 37 C, YPD
Outline: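 Start and end populations of a pooled competition were compared by 100-nucleotide paired-end sequencing of gene amplicons. The Saccharomyces cerevisiae strains carried tRNA-Arg(CCU) gene variants at the native genomic locus, synthesised with a 3% per-site mutation rate at 69 sites, and competed in YPD at 37°C for 24 hours in six parallel replicates. Darwinian fitness relative to wild type was based on the change in genotype frequencies. Genotypes required ≥ 100 starting reads, and estimates < 0.5 were set to 0.5.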
Variant GUUCCGUUGGCGUAAUGGUAACGCGUGUCCCUCCUACGGAGGAGACUCCGGGUUCGAGCCCCGUACGGAACG has a yeast fitness of 0.533.
For GUUCCGUUGGCGUAAUGGUAACGCGUGUCCCUCCUAAGGAGACGACUGCGGGUUCGAGUCCCGUUCUGAACG, the yeast fitness was at most 0.5.
In the case of GUUCCGUUGGCGUAAUGGUAACGCGUGUCCCUCCUAAGGAGGAGACUGCGGGUUCGAGUCCCGUACGAAACG, the yeast fitness is reported as at most 0.5.
With GUUCCGUUGGCGUAAUGGUAACGCGUGUCCCUCCUAGGGAGAAGACUGCGGGUUCGAGUCCCGUACGGUACG the yeast fitness was 0.537.
GUUCCGUUGGCGUAAUGGUAACGCGUGUCCCUCCUAAGGCGAAGACUGCGGGUUCGAGUCCCGUACGGAACG gave a yeast fitness of 0.575.
Work on GUUCCGUUGGCGUAAUGGUAACGCGUGUCCCUCCUACGGAGAAGACUCCGGGUUAGAGUCCCAUACGGAACG yielded a yeast fitness of 0.526.
For GUUCCGUUGGCGUAAUGGUAACGCGUGUCCCUCCUAAGGUGAAGACUGCGGGUUCGAGCCCCGUACGGAACG, the yeast fitness was 0.543.
Work on GUUCCGUUGGCGUAAUGGUAACGCGUGUCCCUCCUGAGGAGAAGACUGCGGGUUCGAGUCCCGUGCGGAACG yielded a yeast fitness of at most 0.5.
In the case of GUUCCGUUGGCGUAAUGGUAACGCGUGUCCCUCCUAAGGAGAAGACUGCGGGUUCGAGUCCCGUACGGAACG, the yeast fitness is reported as 0.644.
GUUCCGUUGGCGUAAUGGUAACGCGUAUCCCUCCUAAGGAGAAGACUGCGGGUCCGAGUCCCGUAAGGAACG showed a yeast fitness of at most 0.5.
In the case of GUUCCGUUGGCGUAAUGGUAACGCGUGUCCCUCCUAAGGAGAAGCCUGCGGGUUGGACUCCCGUACGGAACG, the yeast fitness is reported as at most 0.5.
GUUCCGUUGGCGUAAUGGUAACGCGUGUCCCUCCUAAGGAGAAGGCUGCGGGUUCGAGUCUCGUACGGUACG showed a yeast fitness of at most 0.5.
GUUCCGUUGGCGUAAUGGUAACGCGUAUCCCUCCUAAGGAGAAGACUGCGGGUUCGAGUCCCGAACGGAACG showed a yeast fitness of 0.748.
Variant GUUCCGUUGGCGUAAUGGUAACGCGUAUCCCUCCUAAGGAGAAGACUGCGGGUUCGAGUCCCGGACGGAACG has a yeast fitness of 0.65.
For GUUCCGUUGGCGUAAUGGUAACGCGUGUCCCUCCUGAGGAGAAGACUGCGGGUUCGAGUCCCGUACUGAACG, the yeast fitness was at most 0.5.
GUUCCGUUGGCGUAAUGGUAACGCGUGUCCCUCCUAUGGAGAAGACUGGGGGUUCGAGUCCCGUACGGAACG gave a yeast fitness of at most 0.5.
GUUCCGUUGGCGUAAUGGUAACGCGUGUCCCUCCUAAGGUGAAGACUGCGGGUUCGAGUCCCGUACGCAACG gave a yeast fitness of 0.523.
GUUCCGUUGGCGUAAUGGUAACGCGUGUCCCUCCUAGGGAGAAGACUGCGGUUUCGAGUCCCGUACGGAACG showed a yeast fitness of at most 0.5.
Work on GUUCCGUUGGCGUAAUGGUAACGCGUGUCCCUCCUAAGGAGUAGACUGCGGGUUUGAGUCCCGUACGGAACG yielded a yeast fitness of at most 0.5.
Work on GUUCCGUUGGCGUAAUGGUAACGCGUAUCCCUCCUAAGGAGAAGACUGCGGGUUCGAGCCCCGUACGGAACG yielded a yeast fitness of 0.883.
Work on GUUCCGUUGGCGUAAUGGUAACGCGUAUCCCUCCUAAGGAGAAGACUGCGGGUUCGAGGCCCGUACGGAACG yielded a yeast fitness of 0.778.
For GUUCCGUUGGCGUAAUGGUAACGCGUGUCCCUCCUAAGGGGAAGACUGCGGGUUCGAGUCCUGUUCGGAACG, the yeast fitness was at most 0.5.
With GUUCCGUUGGCGUAAUGGUAACGCGUGUCCCUCCUGAGGAGAAGACUGCGGCUUCGAGUCCCGUACGGAACG the yeast fitness was at most 0.5.
For GUUCCGUUGGCGUAAUGGUAACGCGUGUCCCUCCUAAGGAGCAGACUGCGGGUUCGAGUCCCCUACGGAACG, the yeast fitness was at most 0.5.
For GUUCCGUUGGCGUAAUGGUAACGCGUGUCCCUCCUAGGGAGAAGACUGCGGGUUCGAGUCCCGUAUGGAACG, the yeast fitness was 0.538.
For GUUCCGUUGGCGUAAUGGUAACGCGUGUCCCUCCUUAGCAGAAGACUGCGGGUUCGAGUCCCGUACGGAACG, the yeast fitness was 0.526.
Variant GUUCCGUUGGCGUAAUGGUAACGCGUGUCCCUCCUAAGGAGAUGACUGCGGGUUCGAGUCCCGUACGGAACG has a yeast fitness of 0.604.
Work on GUUCCGUUGGCGUAAUGGUAACGCGUGUCCCUCCUAAGGAGUAGACUGCGGGUUUGAGUCCCGUACGGACCG yielded a yeast fitness of at most 0.5.
With GUUCCGUUGGCGUAAUGGUAACGCGUGUCCCUCCUACGAAGAAGCCUGCGGGUUCGAGUCCCGUUCGGAACG the yeast fitness was at most 0.5.
With GUUCCGUUGGCGUAAUGGUAACGCGUGUCCCUCCUGAGGAGAAGACUGCGGGUUCGAGUCCCGUACGAAACG the yeast fitness was at most 0.5.
GUUCCGUUGGCGUAAUGGUAACGCGUGUCCCUCCUCAGGAGAAGACUCCGGGUUCGAGUCCCGUACGGAACG showed a yeast fitness of at most 0.5.
For GUUCCGUUGGCGUAAUGGUAACGCGUGUCCCUCCUAGGGAGAAGACUGCGGGUUCGAGUCCCGUACGGAACG, the yeast fitness was 0.678.
GUUCCGUUGGCGUAAUGGUAACGCGUGUCCCUCCUAUGGAGAAGACUGCGGGUUCGAGUCCCGUACGGAACG gave a yeast fitness of 0.591.
GUUCCGUUGGCGUAAUGGUAACGCGUGUCCCUCCUAAGGAGCAGACUGGGGGUUCGAGUCGCGUACGGAACG gave a yeast fitness of 0.669.
GUUCCGUUGGCGUAAUGGUAACGCGUGUCCCUCCUAAGGAGAGGACUGCGGGUUCGAGUACCGUACGGAACG showed a yeast fitness of at most 0.5.
Work on GUUCCGUUGGCGUAAUGGUAACGCGUGUCCCUCCUAAGGAGACGACUGCGGGUUCGAGUCCCCUACGGAACG yielded a yeast fitness of at most 0.5.
In the case of GUUCCGUUGGCGUAAUGGUAACGCGUGUCCCUCCUAAGGAGACGACUGCGGGUUCGUGUCCCGUACGGAACG, the yeast fitness is reported as 0.599.
For GUUCCGUUGGCGUAAUGGUAACGCGUGUCCCUCCUAAGGAGAGGACUGCGGGUUCGAGUCCCGUACGGAGCG, the yeast fitness was at most 0.5.
